The structures appear in SMILES notation. The source made the active and inactive calls.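 Rule for the calls, unless noted: active = membrane potential signal rise above negative control mean plus 3 SD in both duplicates, also active in the earlier TRPC4 screen; inactive = the rest.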

The results in this text go back to PubChem BioAssay.

Sequence of Short transient receptor potential channel 6 (Mus musculus) (Q61143 whole entry, looked up): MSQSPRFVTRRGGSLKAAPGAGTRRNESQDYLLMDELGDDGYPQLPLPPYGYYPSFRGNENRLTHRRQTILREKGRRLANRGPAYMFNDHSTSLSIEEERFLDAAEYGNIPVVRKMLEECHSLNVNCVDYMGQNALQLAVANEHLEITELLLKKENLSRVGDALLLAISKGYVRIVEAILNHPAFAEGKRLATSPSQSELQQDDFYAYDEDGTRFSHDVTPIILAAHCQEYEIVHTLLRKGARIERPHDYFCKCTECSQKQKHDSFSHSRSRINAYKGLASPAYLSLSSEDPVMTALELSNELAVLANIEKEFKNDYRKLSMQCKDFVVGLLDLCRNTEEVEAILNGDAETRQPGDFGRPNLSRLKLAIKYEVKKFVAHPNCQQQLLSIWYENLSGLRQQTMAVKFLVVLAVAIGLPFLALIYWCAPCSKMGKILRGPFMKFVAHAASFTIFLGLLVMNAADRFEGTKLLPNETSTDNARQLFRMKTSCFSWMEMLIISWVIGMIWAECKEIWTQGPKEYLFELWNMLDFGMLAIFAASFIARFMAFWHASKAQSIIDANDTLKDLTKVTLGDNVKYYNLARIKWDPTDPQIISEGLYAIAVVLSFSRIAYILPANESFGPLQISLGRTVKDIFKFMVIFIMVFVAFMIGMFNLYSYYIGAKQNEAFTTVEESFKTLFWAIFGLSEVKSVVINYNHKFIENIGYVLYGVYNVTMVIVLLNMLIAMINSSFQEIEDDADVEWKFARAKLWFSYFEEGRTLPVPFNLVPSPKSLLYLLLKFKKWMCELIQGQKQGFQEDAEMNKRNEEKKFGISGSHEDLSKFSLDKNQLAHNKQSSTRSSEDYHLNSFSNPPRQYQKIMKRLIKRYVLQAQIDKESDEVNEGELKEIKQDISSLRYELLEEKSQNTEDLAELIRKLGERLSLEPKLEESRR

For one assay, the target named is Short transient receptor potential channel 6 (Mus musculus) (UniProt Q61143). The experiment in a line: inhibition of mouse TRPC6 channel, confirmation, selectivity assay for TRPC4 inhibitor project, cell-based, HEK293, membrane potential dye, duplicate (AID 434948;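 active = active in primary screen and both duplicates, each dropping signal beyond three positive-control SD with fluorescence still positive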). To be noted: HEK293 TRPC6, membrane potential dye fluorescence, at 10 µM, stimulated with maximal-effect acetylcholine; active compounds read high. The method in brief:
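Reagent: acetylcholine at maximal (ECmax) concentration, added after compound; system: HEK293 cells expressing mouse TRPC6 channel; read-out basis: control-normalized integrated fluorescence ratio; replicates: duplicate testing; times: 45 min RT dye load, 110 s compound, 110 s agonist read; signal: membrane potential dye fluorescence, kinetic read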
For `COC(=O)C1CCN(Cc2cn(-c3ccccc3)nc2-c2ccc3c(c2)OCO3)CC1`, the compound was classed as inactive.

In the case of `Cc1cccc(OCCOCCN2CCNCC2)c1C`, the compound was called inactive.

Consider `O=C1/C(=C\c2cc([N+](=O)[O-])ccc2O)SC(=S)N1Cc1ccc(Cl)cc1`, for which the compound was called inactive.

`CCn1c(N2CCN(S(=O)(=O)CC)CC2)nc2ccccc21`: the outcome was inactive.

In the case of `COc1ccc(CSCCN)cc1Cl`, the result was inactive.

On to `O=C1S/C(=C\c2ccc(N3CCOCC3)o2)C(=O)N1Cc1c(F)cccc1Cl`, for which the result was inactive.

With `CC(C)(C)[C@H]1C=C(C(=O)NCc2ccccc2)O[C@@H](OCc2ccc(CO)cc2)C1`, the compound was called inactive.

As for `Nc1c(C(=O)c2ccccc2)sc2nsc(SCCN3CCCC3)c12`, the call was inactive.

For `O=C(CC(=O)c1c(F)cccc1Cl)c1ccccc1O`, the compound was called inactive.

Consider `Cc1ccccc1Cn1c(CN2CCc3ccccc3C2)nc2c1c(=O)n(C)c(=O)n2C`, for which the result was inactive.

Regarding `Cc1csc2c(N3CCN(C(=O)Nc4ccc(OC(F)(F)F)cc4)CC3)ncnc12`, the outcome was inactive.

As for `O=S(=O)(NCCc1csc(-c2ccccc2)n1)c1cccnc1`, the call was inactive.

For the next assay the target is unchanged. In words: activation of mouse TRPC6 channel, confirmation, selectivity assay for TRPC4 activator project, cell-based, HEK293, membrane potential dye, duplicate (AID 434950).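 For activation: 0% = buffer only wells and 100% = acetylcholine maximal-effect wells.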 As to conditions: HEK293 TRPC6, membrane potential fluorescence, at 10 µM; active compounds read high.
As for `COc1ccc(C(CCNCc2ccc(N(C)C)cc2)c2ccccc2)cc1` (configuration not stated), the outcome was inactive.

On to `COc1ccc(C(=O)NNC(=S)NC(=O)c2cccs2)cc1`, for which the activation was 41.5% (active).

Consider `Cc1cccc(C(=O)NC(=S)NNC(=O)Cc2ccccc2)c1`, for which the activation is 32.5% (active).

For the compound `COc1ccc(CC(=O)NCC(c2ccc(OC)cc2)N(C)C)cc1` (configuration not stated), the activation is 46.5% (active).

On to `COc1cccc(C(=O)NC2CCCN(C3Cc4ccccc4C3)C2)c1OC` (configuration not stated), for which the activation is 57.5% (active).

Consider `NC(=O)C1CCCN(CCc2ccccc2)C1` (configuration not stated), for which the call was inactive.

For `CNC[C@H](Cc1ccccc1)NC[C@@H](Cc1cccc2ccccc12)NCCc1ccc(C)cc1`, the result was inactive.

In the case of `O=C(CC1C(=O)NCCN1Cc1cccc(Oc2ccccc2)c1)NCCc1ccccn1` (configuration not stated), the compound was classed as inactive.

Regarding `COc1ccccc1/C=C/CN1CCCC(CCC(=O)NCc2ccccc2F)C1` (configuration not stated), the activation is 44% (active).

Take `C=CCn1c(/N=C/c2ccc(N(C)C)cc2)nc2ccccc21`: the activation was 159% (active).

Turning to `Cc1oc(-c2ccccc2Cl)nc1CS(=O)CC(=O)NCCCN1CC(C)CC(C)C1` (configuration not stated), the activation is 31% (active).

For the compound `COc1ccc(CN2CCC(N(CCc3ccccc3)Cc3ccccc3)CC2)c(OC)c1`, the activation is 44% (active).

On to `O=C(NC(=S)NNC(=O)c1ccccc1[N+](=O)[O-])c1ccc(Br)cc1`, for which the activation was 29% (active).

As to `O=C(NC1CCN(Cc2ccccc2)CC1)C12CC3CC(CC(C3)C1)C2`, the activation was 54% (active).

As for `CCCN1CCN(C(=O)Cn2c(=O)oc3cc(S(=O)(=O)NCc4ccccc4)ccc32)CC1`, the compound was called inactive.

For the compound `Cn1c2ccccc2c(=O)c2c(=O)n(C3CCCCC3)c(-c3ccco3)nc21`, the outcome was inactive.

Turning to `OCCC1CN(Cc2ccccc2-c2ccco2)CCN1Cc1ccccc1` (configuration not stated), the activation is 63.5% (active).

`CCN1CCCC1CNS(=O)(=O)c1c(C)cc(C)cc1C` (configuration not stated): the activation is 61.5% (active).

In the case of `Cc1ccc(OCC(=O)N(C)CCc2ccccn2)cc1`, the call was inactive.

With `CC(C)n1cnc2c(N(C)c3ccccc3)nc(N(CCN(C)C)Cc3ccccc3)nc21`, the activation was 31% (active).

For the compound `CCC(=O)N1CCc2cc(Br)cc(S(=O)(=O)NCCCN(CC)Cc3ccccc3)c21`, the compound was called inactive.

As to `NCCCNC(=O)c1cc2ccccc2[nH]1`, the compound was called inactive.

On to `CN(C)C(CNC(=O)Nc1cccc(Cl)c1)c1cccnc1` (configuration not stated), for which the activation was 30.5% (active).

`CN(C)C(CNC(=O)CCS(=O)(=O)c1ccccc1)c1ccccc1` (configuration not stated): the result was inactive.

Take `COc1c2c(cc3c1C(CC(O)Cc1ccccc1)N(C)CC3)OCO2` (configuration not stated): the activation was 43% (active).

Regarding `CC1CN(C)C(C)c2c1oc1ccc(N)cc21` (configuration not stated), the result was inactive.

As for `CN(C)c1ccc(C(CNC(=O)Cc2cccc3ccccc23)N(C)C)cc1` (configuration not stated), the call was inactive.

In the case of `Cc1cc(C)cc(NC(=S)N2CCN(c3ncc(C(F)(F)F)cc3Cl)CC2)c1`, the activation is 25% (active).

`COC(=O)C1CCN(Cc2cn(-c3ccccc3)nc2-c2ccc3c(c2)OCO3)CC1`: the activation is 45% (active).

Consider `Cc1cccc(OCCOCCN2CCNCC2)c1C`, for which the activation was 35% (active).

On to `O=C1/C(=C\c2cc([N+](=O)[O-])ccc2O)SC(=S)N1Cc1ccc(Cl)cc1`, for which the activation is 529% (active).

Consider `CCn1c(N2CCN(S(=O)(=O)CC)CC2)nc2ccccc21`, for which the outcome was inactive.

In the case of `COc1ccc(CSCCN)cc1Cl`, the compound was called inactive.

On to `O=C1S/C(=C\c2ccc(N3CCOCC3)o2)C(=O)N1Cc1c(F)cccc1Cl`, for which the activation was 280% (active).

With `CC(C)(C)[C@H]1C=C(C(=O)NCc2ccccc2)O[C@@H](OCc2ccc(CO)cc2)C1`, the activation was 24.5% (active).

With `Nc1c(C(=O)c2ccccc2)sc2nsc(SCCN3CCCC3)c12`, the activation was 410% (active).

With `O=C(CC(=O)c1c(F)cccc1Cl)c1ccccc1O`, the activation was 37% (active).

For `Cc1ccccc1Cn1c(CN2CCc3ccccc3C2)nc2c1c(=O)n(C)c(=O)n2C`, the activation is 71% (active).

Consider `Cc1csc2c(N3CCN(C(=O)Nc4ccc(OC(F)(F)F)cc4)CC3)ncnc12`, for which the compound was called inactive.

Take `O=S(=O)(NCCc1csc(-c2ccccc2)n1)c1cccnc1`: the activation was 59% (active).
